For test [1], the target named is T1, Aurora kinase A (Homo sapiens) (UniProt O14965).
T1 sequence (whole entry): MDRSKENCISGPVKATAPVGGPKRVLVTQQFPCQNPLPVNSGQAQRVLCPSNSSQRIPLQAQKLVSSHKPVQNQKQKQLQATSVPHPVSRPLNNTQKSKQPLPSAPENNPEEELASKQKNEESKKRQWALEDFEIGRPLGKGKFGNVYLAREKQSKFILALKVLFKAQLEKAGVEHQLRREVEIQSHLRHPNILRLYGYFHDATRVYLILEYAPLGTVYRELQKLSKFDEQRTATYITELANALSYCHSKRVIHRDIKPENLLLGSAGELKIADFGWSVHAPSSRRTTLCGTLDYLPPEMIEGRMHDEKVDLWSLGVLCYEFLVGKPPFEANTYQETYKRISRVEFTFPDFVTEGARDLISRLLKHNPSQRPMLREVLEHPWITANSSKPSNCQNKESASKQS
Nature of the test: Inhibition of recombinant full length human N-terminal GST-tagged Aurora A expressed in baculovirus infected Sf9 cells at 10 uM using myelin basic protein as substrate after 60 mins by ADP-Glo luminescence assay relative to control. In short, it runs like this:
(§1)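 Purified active Aurora A or Aurora B with myelin basic protein substrate and 10 µM ATP; compounds dissolved in DMSO and tested at a single concentration (10 µM screen, or 1 µM). Reaction 60 min at room temperature, then ADP-Glo reagent 30 min and detection reagent 30 min; luminescence read. Inhibition expressed relative to 10 µM staurosporine.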
On the technique in general: ADP-Glo turns the ADP formed in a reaction into a luminescent signal.

Test [2] addresses T2, Aurora kinase B (Homo sapiens, UniProt Q96GD4). Nature of the test: Inhibition of recombinant full length human N-terminal GST-tagged Aurora B expressed in baculovirus infected Sf9 cells at 10 uM using myelin basic protein as substrate after 60 mins by ADP-Glo luminescence assay relative to control. In short, it runs like this: as §1
The target in test [3] is T1, Aurora kinase A (Homo sapiens). As to the kind of experiment: Inhibition of recombinant full length human N-terminal GST-tagged Aurora A expressed in baculovirus infected Sf9 cells at 1 uM using myelin basic protein as substrate after 60 mins by ADP-Glo luminescence assay relative to control. In short, it runs like this: as §1
Test [4] concerns the target T2, Aurora kinase B. Nature of the test: Inhibition of recombinant full length human N-terminal GST-tagged Aurora B expressed in baculovirus infected Sf9 cells at 1 uM using myelin basic protein as substrate after 60 mins by ADP-Glo luminescence assay relative to control. In short, it runs like this: as §1
Test [5] deals with T2, Aurora kinase B. As to the kind of experiment: Inhibition of recombinant full length human N-terminal GST-tagged Aurora B expressed in baculovirus infected Sf9 cells using myelin basic protein as substrate after 60 mins by ADP-Glo luminescence assay. In short, it runs like this: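 ADP-Glo assay with purified active Aurora B, myelin basic protein substrate, 10 µM ATP, 60 min kinase reaction at room temperature followed by luminescence detection. IC50 determined for compounds exceeding 50% inhibition relative to staurosporine, calculated by curve fitting.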

For test [6], the system named is HeLa. Nature of the test: Cell cycle arrest in human HeLa cells assessed as accumulation at G2/M phase at 50 uM after 24 hrs by propidium iodide staining based flow cytometry (reference value: 12 %). In kind it is functional. In short, it runs like this:
(§2)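 HeLa cells seeded the day before and exposed to inhibitor (10 or 50 µM) or DMSO for 24 h, harvested non-enzymatically, fixed in cold 70% EtOH at 4 °C for 2 h, stained with PI/Triton X-100 solution containing RNase A (25 °C, 20 min, dark). Cell cycle distribution was measured by flow cytometry, and the G2/M percentage was compared with DMSO.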

The target of test [7] is T2, Aurora kinase B. As to the kind of experiment: Inhibition of Aurora B in human HeLa cells assessed as reduction in histone H3 phosphorylation at Ser10 residue after 1 hr by Western blot analysis. The format is cell-based. In short, it runs like this: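 HeLa cells synchronized in mitosis by a 16 h Monastrol block, then released into Monastrol-free medium containing inhibitor at graded concentrations; Hesperadin 5 µM and DMSO as references. Cells harvested 1 h after release, lysed in RIPA with protease/phosphatase inhibitors, 20 µg protein resolved on 8~15% SDS-PAGE. Immunoblotted for phospho-H3S10, total histone H3, α-tubulin and Aurora B.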
Background: In western blotting, separated proteins are transferred to a membrane and probed.

In test [8] the test system is HeLa. Nature of the test: Cell cycle arrest in human HeLa cells assessed as increase in accumulation at G2/M phase at 50 uM after 24 hrs by propidium iodide staining based flow cytometry relative to control. The format is functional. In short, it runs like this:
as §2
Background: Flow cytometry measures light scatter and fluorescence of single cells or particles in a stream.

As usually defined, the inhibition is how much of the control response was suppressed. By IC50 is commonly meant the concentration needed to halve the response being measured.

Active and inactive are the calls of the source. The calls are words filed in the database; no cut-off is given here.

T2 sequence (Q96GD4 whole entry): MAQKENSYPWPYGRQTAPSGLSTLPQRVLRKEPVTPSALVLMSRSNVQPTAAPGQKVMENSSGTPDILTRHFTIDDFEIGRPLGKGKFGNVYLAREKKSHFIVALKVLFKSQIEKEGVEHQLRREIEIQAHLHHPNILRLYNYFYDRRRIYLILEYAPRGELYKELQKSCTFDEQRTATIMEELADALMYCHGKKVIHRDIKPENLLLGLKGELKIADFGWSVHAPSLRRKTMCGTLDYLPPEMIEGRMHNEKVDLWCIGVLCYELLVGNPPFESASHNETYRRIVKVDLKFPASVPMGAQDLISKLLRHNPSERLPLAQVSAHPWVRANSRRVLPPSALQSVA

Turning to `O=C(Nc1cccc(CNc2nc3ccc(OCCN4CCOCC4)cc3s2)c1)c1cccc(Cl)c1`, in test [1], the inhibition result was “inactive”. Further, the inhibition in test [2] turned out to be 30%.

As for `COc1ccc(NC(=S)Nc2ccc(CNc3nc4ccc(OCCN5CCOCC5)cc4s3)cc2)cc1`, the inhibition result in test [3] was “inactive”. Besides, in test [4], the inhibition worked out at 72%. Also, the IC50 in test [5] worked out at 360 nM.

`O=C(Nc1ccc(Cl)cc1)Nc1ccc(CNc2nc3ccc(OCCN4CCOCC4)cc3s2)cc1`: the Activity in test [6] stood at 17%. For the same compound, the inhibition entry in test [7] was “Dose-dependent effect”; in test [4], 100%. Also, in test [3], the inhibition result was “inactive”. For the same compound, the IC50 in test [5] was 120 nM.

With `O=C(Nc1ccccc1CNc1nc2ccc(OCCN3CCOCC3)cc2s1)c1ccccc1`, the inhibition entry in test [1] and in test [2] was “inactive” in each case.

As for `O=C(Nc1ccccc1)n1ccc(CNc2nc3ccc(OCCN4CCOCC4)cc3s2)n1`, the inhibition in test [2] was 12%.

`O=C(Nc1ccc(CNc2nc3ccc(OCCN4CCOCC4)cc3s2)cc1)c1ccc(Cl)cc1`: in test [1], the inhibition result is “inactive”. Also, in test [2], the inhibition was found to be 59%. Besides, the IC50 in test [5] was determined as 3000 nM.

With `O=S(=O)(Nc1ccc(CNc2nc3ccc(OCCN4CCOCC4)cc3s2)cc1)c1ccccc1`, the inhibition result in test [1] is “inactive”. Besides, the inhibition in test [2] came out at 16%.

Consider `CN(C)CCOc1ccc2nc(NCc3ccc(NC(=O)Nc4ccc(Cl)cc4)cc3)sc2c1`, for which, in test [3], the inhibition result is “inactive”. For the same compound, in test [4], the inhibition came out at 65%. Besides, in test [5], the IC50 amounted to 320 nM.

As to `O=S(=O)(Nc1ccc(CNc2nc3ccc(OCCN4CCOCC4)cc3s2)cc1)c1ccc(Cl)cc1`, the inhibition result in test [1] was “inactive”. Moreover, in test [2], the inhibition was 28%.

Regarding `O=C(Nc1ccc(Cl)cc1)Nc1ccc(CNc2nc3ccc(OCCN4CCCCC4)cc3s2)cc1`, the inhibition entry in test [3] was “inactive”. Besides, the inhibition in test [4] stood at 5%. Further, the IC50 in test [5] is 2300 nM.

On to `O=C(Nc1ccc(Cl)cc1)Nc1cccc(CNc2nc3ccc(OCCN4CCOCC4)cc3s2)c1`, for which the inhibition result in test [3] was “inactive”. The inhibition in test [4] worked out at 31%. Moreover, the IC50 in test [5] was found to be 1200 nM.

On to `O=C(Nc1ccc(CNc2nc3ccc(OCCN4CCOCC4)cc3s2)cc1)Nc1cccc(Cl)c1`, for which the inhibition entry in test [3] is “inactive”. In test [4], the inhibition stood at 67%. Besides, the IC50 in test [5] stood at 460 nM.

Turning to `O=C(Nc1ccccc1)Nc1ccc(CNc2nc3ccc(OCCN4CCOCC4)cc3s2)cc1`, in test [3], the inhibition result is “inactive”. Moreover, the inhibition in test [4] was found to be 91%. Further, the IC50 in test [5] was found to be 270 nM.

Take `O=C(Nc1ccc(Cl)c(Cl)c1)n1ccc(CNc2nc3ccc(OCCN4CCOCC4)cc3s2)n1`: the inhibition in test [2] came to 46%.

In the case of `O=C(Nc1cccc(CNc2nc3ccc(OCCN4CCOCC4)cc3s2)c1)c1ccc(Cl)cc1`, the inhibition entry in test [1] was “inactive”. Also, the inhibition in test [2] worked out at 42%. For the same compound, the IC50 in test [5] amounted to 6200 nM.

For the compound `O=C(Nc1ccc(Cl)cc1)n1ccc(CNc2nc3ccc(OCCN4CCOCC4)cc3s2)n1`, the inhibition in test [2] worked out at 31%.

In the case of `O=C(Nc1cccc(CNc2nc3ccc(OCCN4CCOCC4)cc3s2)c1)c1ccc([N+](=O)[O-])cc1`, the inhibition result in test [1] is “inactive”. For the same compound, the inhibition in test [2] worked out at 17%.

Turning to `O=C(Nc1ccc(CNc2nc3ccc(OCCN4CCOCC4)cc3s2)cc1)c1ccccc1`, the inhibition result in test [1] was “inactive”. The inhibition in test [2] is 25%.

With `S=C(Nc1ccc(Cl)cc1)Nc1ccc(CNc2nc3ccc(OCCN4CCOCC4)cc3s2)cc1`, the figures for the inhibition in test [3] and in test [4] were 3% and 94%, respectively. For the same compound, the IC50 in test [5] is 110 nM.

Consider `O=C(Nc1ccc(Br)cc1)n1ccc(CNc2nc3ccc(OCCN4CCOCC4)cc3s2)n1`, for which the inhibition in test [2] was determined as 31%.

`O=C(Nc1cccc(Cl)c1)Nc1cccc(CNc2nc3ccc(OCCN4CCOCC4)cc3s2)c1`: the inhibition result in test [3] was “inactive”. Besides, in test [4], the inhibition stood at 33%. Moreover, the IC50 in test [5] was 1000 nM.

On to `O=S(=O)(Nc1ccc(CNc2nc3ccc(OCCN4CCOCC4)cc3s2)cc1)c1ccc(F)cc1`, for which the inhibition result in test [1] was “inactive”. The inhibition in test [2] is 30%.

On to `O=C(Nc1cccc(CNc2nc3ccc(OCCN4CCOCC4)cc3s2)c1)c1ccc(F)cc1`, for which the inhibition result in test [1] is “inactive”. Further, the inhibition in test [2] came to 56%. In test [5], the IC50 worked out at 9000 nM.

As to `O=C(Nc1cccc(CNc2nc3ccc(OCCN4CCOCC4)cc3s2)c1)c1ccccc1`, the inhibition result in test [1] was “inactive”. Besides, the inhibition in test [2] was found to be 24%.

For `O=C(Nc1ccccc1)Nc1cccc(CNc2nc3ccc(OCCN4CCOCC4)cc3s2)c1`, the inhibition result in test [3] was “inactive”. The inhibition in test [4] is 37%. Further, in test [5], the IC50 amounted to 3100 nM.

For `COc1ccc(C(=O)Nc2ccc(CNc3nc4ccc(OCCN5CCOCC5)cc4s3)cc2)cc1`, the inhibition entry in test [1] was “inactive”. For the same compound, the inhibition in test [2] is 85%. In addition, the IC50 in test [5] came out at 700 nM.

For the compound `O=C(Nc1ccc(CNc2nc3ccc(OCCN4CCOCC4)cc3s2)cc1)c1cccc(Cl)c1`, the inhibition entry in test [1] was “inactive”. In test [2], the inhibition turned out to be 91%. For the same compound, the 50% inhibitory concentration (IC50) in test [5] amounted to 1400 nM.

In the case of `O=C(Nc1ccc(Br)cc1)Nc1ccc(CNc2nc3ccc(OCCN4CCOCC4)cc3s2)cc1`, the “fold change (FC)” value in test [8] is >2. Besides, the inhibition entry in test [7] was “Dose-dependent effect”; in test [3] it was 9%; in test [4], 83%. In addition, in test [5], the IC50 came out at 90 nM.

As for `O=C(Nc1ccc(F)cc1)n1ccc(CNc2nc3ccc(OCCN4CCOCC4)cc3s2)n1`, in test [2], the inhibition was 5%.

For the compound `O=C(Nc1ccc(F)cc1)Nc1ccc(CNc2nc3ccc(OCCN4CCOCC4)cc3s2)cc1`, the inhibition result in test [3] was “inactive”. In addition, the inhibition in test [4] came to 44%. Besides, in test [5], the IC50 was 700 nM.

Consider `COc1ccc(NC(=O)Nc2ccc(CNc3nc4ccc(OCCN5CCOCC5)cc4s3)cc2)cc1`, for which the inhibition result in test [3] is “inactive”. For the same compound, the inhibition in test [4] is 79%. In addition, the IC50 in test [5] was determined as 250 nM.

As for `O=C(Nc1ccc(CNc2nc3ccc(OCCN4CCOCC4)cc3s2)cc1)Nc1ccc(Cl)c(Cl)c1`, the inhibition in test [3] stood at 2%; in test [4], 77%. For the same compound, the IC50 in test [5] was found to be 270 nM.

Source of the values: ChEMBL document CHEMBL4033715, “Optimization and biological evaluation of 2-aminobenzothiazole derivatives as Aurora B kinase inhibitors” (Bioorg Med Chem, 2017).
